Columns and labels:
Canis familiaris [1] = experiment: % inhibition of Histamine-stimulated gastric acid secretion in Heidenhain pouch dog 4 uM/kg, on peroral administration of the compound.; assay type: functional, Canis lupus familiaris, Stomach
Method in brief: (§1)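 Heidenhain pouch dogs with histamine-stimulated acid secretion; compound given orally as a dry powder in a hard gelatin capsule; inhibition of acid secretion measured.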

[2] = biological target: Potassium-transporting ATPase (Sus scrofa, UniProt P19156); experiment: Inhibition of K+ stimulated gastric ATPase activity; assay type: tissue-based, Stomach
Method in brief: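 K+-stimulated ATPase activity measured in a lyophilized gastric vesicle preparation at pH 7; enzyme concentration estimated at around 2 nM from 32P-ATP binding.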

[3] = biological target: T1, Potassium-transporting ATPase (Rattus norvegicus) (UniProt P09626+P18598); experiment: Inhibition of pentagastrin stimulated gastric acid secretion in anesthetized rat 10 uM/kg, on iv administration of the compound.; assay type: functional, organism-based; details: Stomach
Method in brief: (§2)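 Anaesthetized rat with lumen-perfused stomach; acid secretion induced by pentagastrin; compound given intravenously; inhibition of acid output recorded.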

[4] = biological target: T1, Potassium-transporting ATPase (Rattus norvegicus); experiment: Inhibition of pentagastrin stimulated gastric acid secretion in anesthetized rat at 10 uM/kg; assay type: functional; details: Stomach; 10 umol/kg; method in brief: as §2
Canis familiaris [5] = experiment: % inhibition of Histamine-stimulated gastric acid secretion in Heidenhain pouch dog 1 uM/kg, on iv administration of the compound.; assay type: functional, Canis lupus familiaris, Stomach
Canis familiaris [6] = experiment: Histamine-stimulated gastric acid secretion in Heidenhain pouch dog at 1uM/Kg, on iv administration of the compound; assay type: functional, Canis lupus familiaris, Stomach
Canis familiaris [7] = experiment: Histamine-stimulated gastric acid secretion in Heidenhain pouch dog at 4uM/Kg, on oral administration of the compound
Rattus norvegicus [8] = experiment: Inhibition of pentagastrin stimulated gastric acid secretion in anesthetized rat on iv administration of the compound.; assay type: functional; details: Stomach; method in brief: as §2
Canis familiaris [9] = experiment: % inhibition of Histamine-stimulated gastric acid secretion in Heidenhain pouch dog at 4 uM/kg, on peroral administration of the compound.; assay type: functional, Canis lupus familiaris, Stomach; method in brief: as §1
Canis familiaris [10] = experiment: % inhibition of Histamine-stimulated gastric acid secretion in Heidenhain pouch dog at1uM/kg, on iv administration of the compound.; assay type: functional, Canis lupus familiaris, Stomach
Rattus norvegicus [11] = experiment: Inhibition of pentagastrin stimulated gastric acid secretion in anesthetized rat at 10 uM/kg, on iv administration of the compound.; assay type: functional, Stomach; method in brief: as §2
Rattus norvegicus [12] = experiment: Inhibition of pentagastrin stimulated gastric acid secretion in anesthetized rat on 10 uM/kg, iv administration of the compound.; assay type: functional, Stomach; method in brief: as §2
[13] = biological target: Potassium-transporting ATPase (Sus scrofa) (UniProt P18434+P19156); experiment: Inhibition of K+ stimulated gastric ATPase activity at 100 uM[…]; assay type: tissue-based; details: Stomach

Chain of Potassium-transporting ATPase (P18434 whole entry): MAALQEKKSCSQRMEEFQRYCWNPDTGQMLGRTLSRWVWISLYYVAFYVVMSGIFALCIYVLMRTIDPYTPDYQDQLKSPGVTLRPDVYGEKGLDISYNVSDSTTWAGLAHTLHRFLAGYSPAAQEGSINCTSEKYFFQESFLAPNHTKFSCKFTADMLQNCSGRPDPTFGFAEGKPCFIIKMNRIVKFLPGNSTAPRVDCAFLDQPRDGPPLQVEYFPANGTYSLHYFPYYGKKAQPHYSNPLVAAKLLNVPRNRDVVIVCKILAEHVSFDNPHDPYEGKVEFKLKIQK
Chain of Potassium-transporting ATPase (P19156 whole entry): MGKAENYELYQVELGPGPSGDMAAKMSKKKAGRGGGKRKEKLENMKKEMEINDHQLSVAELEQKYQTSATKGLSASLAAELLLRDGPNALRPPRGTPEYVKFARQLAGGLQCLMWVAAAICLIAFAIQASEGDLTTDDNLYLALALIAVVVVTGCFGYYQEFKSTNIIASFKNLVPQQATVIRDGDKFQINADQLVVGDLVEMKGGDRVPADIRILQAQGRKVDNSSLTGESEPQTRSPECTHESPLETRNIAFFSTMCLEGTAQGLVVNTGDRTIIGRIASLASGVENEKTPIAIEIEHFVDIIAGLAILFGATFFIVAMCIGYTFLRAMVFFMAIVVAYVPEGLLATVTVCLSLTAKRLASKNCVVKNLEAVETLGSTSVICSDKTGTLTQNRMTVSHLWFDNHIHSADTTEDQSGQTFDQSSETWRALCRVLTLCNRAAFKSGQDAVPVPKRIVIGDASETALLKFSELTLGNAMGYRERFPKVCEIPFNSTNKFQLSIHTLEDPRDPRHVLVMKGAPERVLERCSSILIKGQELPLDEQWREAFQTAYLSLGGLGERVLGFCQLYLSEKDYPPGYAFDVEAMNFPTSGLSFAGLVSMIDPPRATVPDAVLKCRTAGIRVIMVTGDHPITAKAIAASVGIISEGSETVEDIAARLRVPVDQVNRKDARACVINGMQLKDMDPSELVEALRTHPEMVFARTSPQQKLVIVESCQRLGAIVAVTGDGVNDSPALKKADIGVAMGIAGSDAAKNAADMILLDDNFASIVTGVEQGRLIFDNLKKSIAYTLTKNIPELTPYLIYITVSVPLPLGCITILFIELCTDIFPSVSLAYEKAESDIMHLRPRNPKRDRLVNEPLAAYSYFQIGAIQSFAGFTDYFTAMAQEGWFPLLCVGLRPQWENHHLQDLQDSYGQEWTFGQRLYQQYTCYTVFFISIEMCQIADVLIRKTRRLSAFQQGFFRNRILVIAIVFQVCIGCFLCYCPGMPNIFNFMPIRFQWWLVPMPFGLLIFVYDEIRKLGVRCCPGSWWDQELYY

## Cc1cc(F)ccc1Nc1nc(N(C)c2ccccc2)c2cccc(OCCCN(C)C)c2n1
Canis familiaris [1]
  Inhibition: 0%
[2]
  IC50: 36 nM
[3]
  inhibition: 68%

## Cc1ccccc1Nc1nc(N(C)c2ccccc2C)c2ccccc2n1
[2]
  IC50: 46 nM
[4]
  inhibition: 90%

## COc1cccc2c(Nc3ccccc3C)nc(NCc3ccco3)nc12
[2]
  IC50: 1900 nM

## COc1ccc(Nc2nc(N(C)c3ccccc3)c3ccccc3n2)c(C)c1
[2]
  IC50: 360 nM

## Cc1ccccc1Nc1nc(N(C)c2ccccc2)c2cccc(OCCO)c2n1
Canis familiaris [5]
  Inhibition: 73%
Canis familiaris [1]
  Inhibition: 8%
[2]
  IC50: 35 nM
[3]
  inhibition: 93%

## CCCC(=O)c1cnc2c(OC)cccc2c1Nc1ccccc1C
Canis familiaris [6]
  ED50: 0.26 µmol/kg
Canis familiaris [7]
  ED50: 1.6 µmol/kg

## CNc1nc(Nc2ccccc2C)c2cccc(OC)c2n1
[2]
  IC50: 640 nM
[4]
  inhibition: 19%

## Cc1cc(F)ccc1Nc1nc(N(C)c2ccccc2)c2cccc(F)c2n1
[2]
  IC50: 140 nM

## CN(c1ccccc1)c1nc(Nc2ccccc2)nc2ccccc12
[2]
  IC50: 65 nM
Rattus norvegicus [8]
  ED50: 2.35 µmol/kg

## Cc1ccccc1Nc1nc(N(C)c2ccccc2)c2cc(O)ccc2n1
[2]
  IC50: 24 nM

## CN(c1ccccc1)c1nc(N(C)c2ccccc2)c2ccccc2n1
Canis familiaris [9]
  Inhibition: 2%
Canis familiaris [10]
  Inhibition: 73%
[2]
  IC50: 67 nM
Rattus norvegicus [8]
  ED50: 2.81 µmol/kg

## COc1cccc2c(N(C)c3ccccc3C)nc(Nc3ccc(F)cc3C)nc12
[2]
  IC50: 95 nM

## COc1cccc2c(Nc3ccccc3C)ncnc12
[2]
  IC50: 11600 nM
[4]
  inhibition: 30%

## Cc1ccccc1Nc1nc(N(C)c2ccccc2)c2cccc(OCCCN(C)C)c2n1
Canis familiaris [5]
  Inhibition: 18%
Canis familiaris [1]
  Inhibition: 25%
[2]
  IC50: 21 nM
[3]
  inhibition: 49%

## Cc1cc(F)ccc1Nc1nc(N(C)c2ccccc2)c2cc(OCCCN(C)C)ccc2n1
[2]
  IC50: 1100 nM

## COc1cccc2c(Nc3ccccc3C)nc(NCc3nccs3)nc12
[2]
  IC50: 3800 nM
[4]
  inhibition: 33%

## Cc1cc(F)ccc1Nc1nc(N(C)c2ccccc2)c2sccc2n1
[2]
  IC50: 34 nM
Rattus norvegicus [11]
  Inhibition: 49%

## Cc1ccccc1Nc1nc(N)nc2ccccc12
[2]
  IC50: 1320 nM
Rattus norvegicus [8]
  ED50: 48 µmol/kg

## Cc1ccccc1Nc1nc(Nc2ccccc2)c2ccccc2n1
[2]
  IC50: 940 nM

## Cc1ccccc1Nc1nc(N(C)c2ccc(O)cc2)c2ccccc2n1
[2]
  IC50: 19 nM

## Cc1ccccc1Nc1nc(N(C)c2ccc(F)cc2)c2ccccc2n1
[2]
  IC50: 120 nM
Rattus norvegicus [11]
  Inhibition: 62%

## Cc1ccccc1Nc1nc(Nc2ccccc2C)c2ccccc2n1
[2]
  IC50: 600 nM

## Cc1cc(F)ccc1Nc1nc(N(C)c2ccccc2)c2ccccc2n1
Canis familiaris [5]
  Inhibition: 79%
Canis familiaris [1]
  Inhibition: 0%
[2]
  IC50: 21 nM
Rattus norvegicus [8]
  ED50: 1.94 µmol/kg

## COc1ccc(Nc2nc(N(C)c3ccccc3)c3sccc3n2)c(C)c1
[2]
  IC50: 340 nM

## Cc1cc(F)ccc1Nc1nc(N(C)c2ccccc2)c2cccc(OCCO)c2n1
[2]
  IC50: 100 nM

## COc1cccc2c(N(C)c3ccccc3)nc(N(C)c3ccccc3)nc12
[2]
  IC50: 74 nM

## COc1cccc2c(N(C)c3ccccc3)nc(N)nc12
[2]
  IC50: 1200 nM
[4]
  inhibition: 13%

## Cc1ccccc1Nc1nc(N(C)c2ccccc2)c2ccccc2n1
Canis familiaris [9]
  Inhibition: 0%
Canis familiaris [10]
  Inhibition: 74%
[2]
  IC50: 22 nM
[4]
  inhibition: 79%

## Cc1ccccc1Nc1nc(N(C)c2ccccc2)c2ccsc2n1
[2]
  IC50: 510 nM

## COc1cccc2c(Nc3ccccc3C)nc(Nc3ccccc3C)nc12
[2]
  IC50: 2500 nM

## CN/C(=N\CCSCc1nc[nH]c1C)NC#N [CIMETIDINE]
Canis familiaris [6]
  ED50: 1.7 µmol/kg
Canis familiaris [7]
  ED50: 8.5 µmol/kg

## CN(c1ccccc1)c1nc(N)nc2ccccc12
[2]
  IC50: 3300 nM
[4]
  inhibition: 17%

## COc1cccc2c(N(C)c3ccccc3C)nc(Nc3ccccc3C)nc12
[2]
  IC50: 100 nM
[3]
  inhibition: 93%

## Cc1ccccc1Nc1nc(N2CCCC2)nc2ccccc12
[2]
  IC50: 2260 nM
[4]
  inhibition: 17%

## COc1ccc(N(C)c2nc(Nc3ccccc3C)[n+](C)c3ccccc23)cc1
[2]
  IC50: 28 nM

## COc1ccc(N(C)c2nc(Nc3ccccc3C)nc3ccccc23)cc1
Canis familiaris [9]
  Inhibition: 12%
[2]
  IC50: 34 nM
[4]
  inhibition: 60%

## Cc1ccccc1Nc1nc(N(C)c2ccccc2C)nc2ccccc12
[2]
  IC50: 2000 nM
[4]
  inhibition: 27%

## CCOC(=O)COc1cccc2c(N(C)c3ccccc3)nc(Nc3ccc(F)cc3C)nc12
[2]
  IC50: 130 nM
Rattus norvegicus [12]
  Inhibition: 39%

## CN(c1ccccc1)c1nc(N(C)c2ccccc2)c2ccsc2n1
[2]
  IC50: 1300 nM
Rattus norvegicus [11]
  Inhibition: 14%

## Cc1cc(F)ccc1Nc1nc(N(C)c2ccccc2)c2cc(OCCN(C)C)ccc2n1
[2]
  IC50: 1300 nM

## COc1cccc2c(Nc3ccccc3C)nc(N(C)C)nc12
[2]
  IC50: 16000 nM
[4]
  inhibition: 37%

## Cc1cc(F)ccc1Nc1nc(N(C)c2ccccc2)c2cccc(O)c2n1
[2]
  IC50: 170 nM

## Cc1cc(Cl)ccc1Nc1nc(N(C)c2ccccc2)c2ccccc2n1
[2]
  IC50: 41 nM
[3]
  inhibition: 31%

## COc1cccc2c(Nc3ccccc3C)nc(NCc3ccccc3)nc12
[2]
  IC50: 2000 nM

## Cc1ccccc1Nc1nc(NCCc2ccccc2)nc2ccccc12
[2]
  IC50: 810 nM
[4]
  inhibition: 31%

## COc1cccc2c(Nc3ccccc3C)nc(N3CCCC3)nc12
[2]
  IC50: 30000 nM
[4]
  inhibition: 31%

## Cc1cc(F)ccc1Nc1nc(N(C)c2ccccc2)c2ccsc2n1
[2]
  IC50: 130 nM

## Cc1ccccc1Nc1nc(Nc2ccccc2)c2ccsc2n1
[13]
  inhibition: 27%

## CCN(c1ccccc1)c1nc(Nc2ccccc2C)nc2ccccc12
[2]
  IC50: 320 nM
[4]
  inhibition: 59%

## Cc1cc(F)ccc1Nc1nc2c(C)cccc2c2c1CCN2c1ccccc1C
[2]
  IC50: 130 nM

## Cc1ccccc1Nc1nc(NCCO)nc2ccccc12
[2]
  IC50: 4600 nM
[4]
  inhibition: 21%

## Cc1cc(F)ccc1Nc1nc(N(C)c2ccccc2)c2cc(O)ccc2n1
Canis familiaris [5]
  Inhibition: 97%
Canis familiaris [1]
  Inhibition: 0%
[2]
  IC50: 18 nM
Rattus norvegicus [8]
  ED50: 1.5 µmol/kg

## COc1cccc2c(Nc3ccccc3C)nc(NCCc3ccccc3)nc12
[2]
  IC50: 3200 nM

## CN(c1ccccc1)c1nc(N(C)c2ccccc2)c2sccc2n1
[2]
  IC50: 300 nM

## Cc1cc(F)ccc1Nc1nc(N(C)c2ccccc2)c2cccc(OCCCN3CCOCC3)c2n1
Canis familiaris [1]
  Inhibition: 0%
[2]
  IC50: 50 nM
[3]
  inhibition: 73%

## COc1cccc2c(N(C)c3ccccc3)nc(Nc3ccc(F)cc3C)nc12
Canis familiaris [5]
  Inhibition: 96%
Canis familiaris [1]
  Inhibition: 32%
[2]
  IC50: 32 nM
[3]
  inhibition: 94%

## COc1ccc2nc(Nc3ccc(F)cc3C)nc(N(C)c3ccccc3)c2c1
[2]
  IC50: 250 nM
Rattus norvegicus [12]
  Inhibition: 27%

## COc1ccc2nc(Nc3ccccc3C)nc(N(C)c3ccccc3)c2c1
[2]
  IC50: 510 nM
[3]
  inhibition: 46%

## Cc1ccccc1Nc1nc(NCc2ccccc2)nc2ccccc12
[2]
  IC50: 510 nM

## Cc1cc(O)ccc1Nc1nc(N(C)c2ccccc2)c2ccccc2n1
[2]
  IC50: 1070 nM
[3]
  inhibition: 23%

## COc1cccc2c(Nc3ccccc3C)nc(N(C)c3ccccc3)nc12
[2]
  IC50: 590 nM
[4]
  inhibition: 37%

## Cc1ccccc1Nc1nc(Nc2ccccc2C)c2ccsc2n1
[13]
  inhibition: 27%

## Cc1ccccc1Nc1nc(N)nc2c(C)cccc12
[2]
  IC50: 240 nM
[4]
  inhibition: 48%

## Cc1ccccc1Nc1nc(N(C)c2ccccc2)c2cccc(O)c2n1
[2]
  IC50: 260 nM

## CCNc1nc(Nc2ccccc2C)c2ccccc2n1
[2]
  IC50: 1390 nM

## Cc1cc(F)ccc1Nc1nc(N(C)c2ccccc2)c2cc(OCCCN3CCOCC3)ccc2n1
[2]
  IC50: 370 nM
[3]
  inhibition: 5%

## CNc1nc2c(C)cccc2c2c1CCN2c1ccccc1C
[2]
  IC50: 180 nM
